Activity calls are given as the source filed them. The calls are words filed in the database; no cut-off is given here.
Key:
Mus musculus [1] = test: Toxicity in ICR mouse assessed as increase in blood triglyceride level at 30 mg/kg/day, po for 7 days; type: organism-based; set-up: route oral; conditions: in vivo, 168 h
How it was run: (§1)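 Male ICR mice, 6−7 weeks old, four per cage, grouped by body weight. Oral 30 mg/kg or vehicle (1% ethanol/0.5% CMC in water, 10 mL/kg) once daily for 7 days, body weight recorded daily. After overnight fasting, mice were weighed under ether, and liver was removed and weighed. Serum was analysed on a dry-chemistry analyser for TG, TCHO, ALP, CRE, BUN and other markers. n = 7−23, ANOVA.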

Mus musculus [2] = test: Antidiabetic activity in KKAy mouse assessed as reduction in blood glucose level on day 4 to 12 at 10 mg/kg/day, po for 14 days; type: functional, organism-based
How it was run: (§2)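 Male KK-A^y mice, housed singly after 6 weeks' acclimation and grouped by blood glucose. Oral 10 mg/kg/day or vehicle (1% ethanol/0.5% CMC in water, 10 mL/kg) for 14 days. Body weight, food and water intake were followed. Fed blood glucose was taken from the tail vein by the glucose oxidase method. n = 4−5, ANOVA.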

Mus musculus [3] = test: Toxicity against KKAy mouse assessed as plasma gammaGTP level at 10 mg/kg/day, po for 14 days (reference value: 5.8 +/- 0.6 IU); type: organism-based; set-up: route oral; conditions: in vivo, 336 h
Mus musculus [4] = test: Antidiabetic activity in KKAy mouse assessed as reduction in water intake on day 3 to 12 at 10 mg/kg/day, po for 14 days relative to control; type: functional, organism-based; how it was run: as §2
Rattus norvegicus = test: Toxicity in Sprague-Dawley rat assessed as change in body weight at 30 mg/kg, po for 28 days; type: organism-based; set-up: dose 30 mg/kg, route oral; conditions: in vivo, 672 h
How it was run: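 Male and female SD rats, four weeks old on arrival, two per cage. Oral 30 mg/kg/day or vehicle (1% ethanol/0.5% CMC in water, 5 mL/kg) for 28 days, body weight recorded daily. After overnight fasting and isoflurane anaesthesia, liver, brain, kidney, spleen and testis were weighed, and serum was collected (2000g, 10 min, 4 °C) for blood chemistry.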

Mus musculus [5] = test: Hepatotoxicity in ICR mouse assessed as increase in ALP level at 30 mg/kg, po for 7 days; type: toxicity, organism-based; set-up: dose 30 mg/kg, route oral; conditions: in vivo, 168 h; how it was run: as §1
[6] = biological target: RXR alpha/PPAR gamma (Homo sapiens) (UniProt P37231+P19793); test: Transactivation of PPARgamma/RXRalpha (unknown origin) by luciferase reporter gene assay relative to TIPP703; type: protein-complex assay
How it was run: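 Heterodimer reporter in COS-1 cells co-transfected with RXRα (0.5 μg), partner receptor (LXRα for line 2, PPARγ for line 3; 0.5 μg), partner response element-luciferase (4.0 μg), and SEAP. Compound (DMSO below 1%) with ~2.0 × 10⁴ cells/well, 18 h, 37 °C; luciferase normalized to SEAP; triplicate, three runs.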

Mus musculus [7] = test: Toxicity against KKAy mouse assessed as plasma ALP level at 10 mg/kg/day, po for 14 days (reference value: 358.2 +/- 43.1 IU); type: organism-based; set-up: route oral; conditions: in vivo, 336 h
[8] = biological target: T1, Retinoic acid receptor RXR-alpha (Homo sapiens) (UniProt P19793); test: Transactivation of RXRalpha (unknown origin) expressed in COS1 cells at 1 uM after 18 hrs by luciferase reporter gene assay relative to bexarotene; type: cell-based; conditions: COS-1
T1 sequence (whole entry): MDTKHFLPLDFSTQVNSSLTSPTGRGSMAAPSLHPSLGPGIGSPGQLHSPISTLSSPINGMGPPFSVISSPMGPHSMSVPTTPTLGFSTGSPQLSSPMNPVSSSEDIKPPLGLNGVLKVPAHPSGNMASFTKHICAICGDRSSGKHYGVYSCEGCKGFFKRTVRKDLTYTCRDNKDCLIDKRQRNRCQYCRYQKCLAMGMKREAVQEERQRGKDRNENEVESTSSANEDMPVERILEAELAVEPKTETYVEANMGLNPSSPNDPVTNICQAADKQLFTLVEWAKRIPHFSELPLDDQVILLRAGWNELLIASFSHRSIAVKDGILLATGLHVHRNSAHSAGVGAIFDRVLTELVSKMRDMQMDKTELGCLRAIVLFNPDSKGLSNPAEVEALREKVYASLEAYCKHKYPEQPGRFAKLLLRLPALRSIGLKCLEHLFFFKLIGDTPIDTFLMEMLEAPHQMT
How it was run: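 COS-1 cells in DMEM with 10% FBS at 37 °C, 5% CO2, transfected with RXRα, an RXR-response-element luciferase reporter and a SEAP background vector. Cells were seeded at about 2.0 × 10⁴ per well with compound (DMSO below 1%) for 18 h. Luciferase was normalized to SEAP and expressed relative to 1 μM reference RXR full agonist as 100%. EC50 came from full dose-response curves. Triplicates, at least three experiments.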

[9] = biological target: T2, Oxysterols receptor LXR-alpha (Homo sapiens) (UniProt Q13133); test: Transactivation of LXRalpha (unknown origin) by luciferase reporter gene assay relative to carba-T0901317
T2 sequence (whole entry): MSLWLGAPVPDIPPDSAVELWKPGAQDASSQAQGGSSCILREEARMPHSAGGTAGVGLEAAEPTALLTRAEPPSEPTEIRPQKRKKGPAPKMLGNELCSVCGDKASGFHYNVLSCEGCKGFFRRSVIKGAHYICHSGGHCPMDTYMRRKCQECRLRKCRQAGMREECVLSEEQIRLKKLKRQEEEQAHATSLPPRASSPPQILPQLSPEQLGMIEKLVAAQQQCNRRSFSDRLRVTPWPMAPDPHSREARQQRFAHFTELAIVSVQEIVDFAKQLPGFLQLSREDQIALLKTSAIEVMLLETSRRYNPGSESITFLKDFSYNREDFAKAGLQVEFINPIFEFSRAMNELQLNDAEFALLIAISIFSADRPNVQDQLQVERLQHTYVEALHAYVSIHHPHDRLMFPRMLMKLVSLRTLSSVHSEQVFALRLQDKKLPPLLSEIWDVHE
How it was run: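 Heterodimer luciferase assay in COS-1 cells cotransfected with RXRα (0.5 μg), partner receptor (PPARγ or LXRα, 0.5 μg) and partner response element reporter (4.0 μg), plus SEAP. Compound (DMSO below 1%) was added with seeding at about 2.0 × 10⁴ cells/well, then 18 h at 37 °C, 5% CO2. Luciferase was normalized to SEAP. Triplicates, three runs.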

[10] = biological target: T3, Retinoic acid receptor beta (Homo sapiens) (UniProt P10826); test: Transactivation of RARbeta (unknown origin) by luciferase reporter gene assay relative to Am80
T3 sequence (whole entry): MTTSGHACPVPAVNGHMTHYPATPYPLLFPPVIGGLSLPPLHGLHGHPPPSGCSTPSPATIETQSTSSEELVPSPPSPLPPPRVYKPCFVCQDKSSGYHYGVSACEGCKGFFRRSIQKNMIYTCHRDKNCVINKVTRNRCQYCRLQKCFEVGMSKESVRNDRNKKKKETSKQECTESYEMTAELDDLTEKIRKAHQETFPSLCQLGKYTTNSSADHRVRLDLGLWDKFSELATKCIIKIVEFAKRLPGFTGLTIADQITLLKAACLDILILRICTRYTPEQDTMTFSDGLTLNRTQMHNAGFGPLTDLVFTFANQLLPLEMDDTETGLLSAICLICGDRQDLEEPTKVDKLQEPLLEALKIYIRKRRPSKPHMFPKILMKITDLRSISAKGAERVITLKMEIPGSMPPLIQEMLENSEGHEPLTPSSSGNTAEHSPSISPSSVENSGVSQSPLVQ

Activity [6]: Active
Efficacy [8]: 65%
Activity [9]: Active
Activity [10]: Active
Compound: Cc1cc2c(cc1-n1c(C(F)(F)F)nc3cc(C(=O)O)ccc31)C(C)(C)CCC2(C)C
Activity (Mus musculus [1]): Non-toxic
Activity (Mus musculus [2]): Active
Activity (Mus musculus [3]): 6.3 IU
Activity (Mus musculus [4]): Active
Activity (Rattus norvegicus): Non-toxic
Activity (Mus musculus [5]): Toxic
Activity (Mus musculus [7]): 554 IU
